Rows were chosen to be rich in hits. Some 1.8% of all compounds tested hit in one or more screens of this group.
M5 PAM: human M5 muscarinic receptor positive allosteric modulators, primary screen, CHO-K1 cells, Fluo-8 calcium fluorescence. Muscarinic acetylcholine receptor M5 (Homo sapiens), P08912. CHO-K1 hM5, ACh EC20 PAM; 0% = ACh EC20, 100% = ACh EC100. activation, % at 3 µM. 0.3% of 360,000 active. AID 624038, 2012;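 active = activation above the run cutoff, the mean activation of all test compounds plus 3 SD, cut at about 18% in these data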
Target sequence (P08912 whole entry, looked up): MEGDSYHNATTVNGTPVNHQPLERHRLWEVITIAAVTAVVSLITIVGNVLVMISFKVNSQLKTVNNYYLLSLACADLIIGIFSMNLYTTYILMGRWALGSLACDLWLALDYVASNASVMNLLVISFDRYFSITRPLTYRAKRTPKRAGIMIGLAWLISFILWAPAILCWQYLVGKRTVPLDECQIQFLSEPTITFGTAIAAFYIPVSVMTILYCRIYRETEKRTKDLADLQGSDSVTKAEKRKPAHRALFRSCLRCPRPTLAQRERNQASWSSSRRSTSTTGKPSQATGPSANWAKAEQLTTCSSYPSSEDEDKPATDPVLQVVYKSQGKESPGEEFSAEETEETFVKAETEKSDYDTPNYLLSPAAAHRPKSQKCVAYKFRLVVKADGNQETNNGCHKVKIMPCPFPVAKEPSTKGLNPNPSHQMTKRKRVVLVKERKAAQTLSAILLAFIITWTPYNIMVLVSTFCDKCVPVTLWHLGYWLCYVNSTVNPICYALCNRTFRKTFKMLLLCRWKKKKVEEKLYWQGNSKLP
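system = human M5 receptor in CHO-K1 cells | compound = one concentration, 3 µM final (nominal) | schedule = Post-acetylcholine fluorescence recording 140 s | signal = Fluo-8 calcium dye fluorescence, kinetic read | benchmarks = low control EC20 acetylcholine (0%), high control EC100 acetylcholine (100%) | repeats = singlicate, one well per test compound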
CHRM5 agonist: human M5 muscarinic receptor agonists, primary screen, CHO-K1 cells, Fluo-8 calcium fluorescence. activation, % at 3 µM. Muscarinic acetylcholine receptor M5 (Homo sapiens), P08912. 0.19% of 360,000 active. CHO-K1 hM5 cells; 0% DMSO wells, 100% maximal acetylcholine response;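 active = activation above the run's mean over test compounds plus 3 SD, cut at about 23% in these data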;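 note: signal is peak over basal fluorescence ratio across the kinetic read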
CHRM5 antagonist: human M5 muscarinic receptor antagonists, primary screen, CHO cells, Fluo-8 calcium fluorescence. CHO-hM5 cells, ACh EC80. 0.59% of 360,000 active. AID 624040, 2012. Muscarinic acetylcholine receptor M5 (Homo sapiens), P08912. inhibition, % at 3 µM;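 active = inhibition above a per-plate cutoff, the mean of that plate's test compounds plus 3 SD, cut at about 27% in these data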
CHRM4 antagonist: human M4 muscarinic receptor antagonists, primary screen, CHO cells, Fluo-8 calcium fluorescence; Muscarinic acetylcholine receptor M4 (Homo sapiens), P08173; 0.73% of 360,000 active; inhibition, % at 3 µM; CHO-hM4 cells, ACh EC80;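 active = inhibition above its plate's cutoff, the mean inhibition of sample wells plus 3 SD, cut at about 27% in these data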
CHRM4 agonist: human M4 muscarinic receptor agonists, primary screen, CHO-K1 cells, Fluo-8 calcium fluorescence | Muscarinic acetylcholine receptor M4 (Homo sapiens), P08173 | activation, % at 3 µM | CHO-K1 hM4/Gqi5; vehicle 0%, full acetylcholine response 100% | 0.14% of 360,000 active | AID 624127, 2012;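 active = activation above the run mean over all test wells plus 3 SD, cut at about 32% in these data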;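 note: peak over basal fluorescence ratio per well then scaled between controls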
M4 PAM: human M4 muscarinic receptor positive allosteric modulators, primary screen, CHO-K1 cells, Fluo-8 calcium fluorescence; Muscarinic acetylcholine receptor M4 (Homo sapiens), P08173; CHO-K1 hM4/Gqi5, ACh EC20; 0% = ACh EC20, 100% = maximal ACh; activation, % at 3 µM; 0.4% of 360,000 active; AID 624126, 2012;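 active = activation above its plate's cutoff, the mean activation of sample wells plus 3 SD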
A number is an active result; n = inactive.

SMILES	M5 PAM	CHRM5 agonist	CHRM5 antagonist	CHRM4 antagonist	CHRM4 agonist	M4 PAM
COc1ccc(C2=CC(=O)CC(c3ccc(OC)cc3)C2)cc1 (stereo not given)	n	n	29.1	n	n	n
Cc1ccc(S(=O)(=O)NCC2CCCO2)cc1 (stereo not given)	n	n	n	n	n	n
CN(c1ccccc1)S(=O)(=O)c1ccc(NC(=O)c2ccccc2)cc1	n	n	n	n	n	n
COc1ccc(CN(CC2CCC(C(=O)O)CC2)C(=S)Nc2cc(C)cc(C)c2)cc1 (stereo not given)	n	n	n	n	n	18.5
CCCCNC(=O)CSc1ccc(S(=O)(=O)N2CCOCC2)cn1	n	n	n	n	n	n
O=C(C[n+]1cc(-c2ccc(Cl)c(Cl)c2)n2c1CCC2)N1c2ccccc2Sc2ccccc21	n	n	100	98	n	n
COc1cc(/C=N/NC(=O)c2ccncc2)ccc1Oc1ccc([N+](=O)[O-])cn1	18.5	n	n	n	n	n
CS(=O)(=O)N1CCN(c2ccc([N+](=O)[O-])c3cccnc23)CC1	n	n	n	34.9	n	n
CC(=O)Nc1ccc(/C(C)=N/Nc2nc(Nc3cccc4ccccc34)nc(N3CCOCC3)n2)cc1	n	32	n	n	n	n
COC(=O)Cc1ccc(OC2(C)CCN(Cc3ccc(-c4ccccn4)cc3)C2)cc1 (stereo not given)	n	n	n	33.7	n	n
CC1CCCCN1S(=O)(=O)c1ccc([N+](=O)[O-])cc1 (stereo not given)	n	n	n	28.7	n	n
CC(=O)Nc1ccc(Nc2ncnc3c2cnn3-c2cccc(C)c2)cc1	n	n	n	n	n	n
CCC(O)C1CCN(C(=O)c2cc(COc3ccc4ncccc4c3)on2)CC1 (stereo not given)	n	n	35.1	n	n	n
CCOC(=O)C1CCCN(c2nc3c(C)cccn3c(=O)c2/C=C(\C#N)C(=O)NCc2ccco2)C1 (stereo not given)	n	31.0	n	n	n	n
O=C(Cc1ccccc1)Nc1cccnc1	n	n	n	n	n	n
O=C(OCC(=O)c1ccc[nH]1)c1ccc(S(=O)(=O)C(F)F)cc1	n	n	n	n	n	n
COc1ccc(C(=O)NC[C@H]2O[C@@H](n3cnc4c(N)ncnc43)[C@H](O)[C@@H]2O)cc1OC	n	n	n	n	n	n
O=C(Nc1nc2ccc(S(=O)(=O)N3CCCCC3)cc2s1)C1CCCO1 (stereo not given)	n	n	n	n	n	34
COC(=O)[C@H]1[C@@H](C)N(Cc2ccccc2)C(=O)N[C@H]1c1cccc(C(F)(F)F)c1	19	n	n	n	n	n
CCN(CC)CCOC(=O)c1ccc(Cl)cc1	n	n	n	n	n	n
COc1cccc(-c2cnc(C(O)c3cccc(F)c3)[nH]2)c1 (stereo not given)	n	n	n	n	n	n
O=C(NCCN1CCOCC1)c1ccc2c(c1)N(Cc1ccccc1F)C(=O)CS2	n	n	n	46.9	n	n
CC(C)N1C(=O)c2ccccc2NC(=O)C1C(=O)NCc1ccccc1 (stereo not given)	n	n	n	n	n	n
Cc1nnsc1C(=O)N1CCCC(C)(C(=O)NS(=O)(=O)C2CC2)C1 (stereo not given)	n	n	n	n	n	20
Cc1cc2cc(CNC(=S)NC3CCCCC3)ccc2[nH]1	n	n	n	n	n	n
SMILES	M5 PAM	CHRM5 agonist	CHRM5 antagonist	CHRM4 antagonist	CHRM4 agonist	M4 PAM
CN1CCC(OC(c2ccccc2)c2ccc(Cl)cc2)C1 (stereo not given)	n	n	88.7	57.8	n	n
COc1ccccc1N/C(N)=N/c1nc(C)cc(C)n1	n	n	n	n	n	n
CCC1(c2ccc(F)cc2)NC(=O)N(CC(=O)N2c3ccccc3CC2C)C1=O (stereo not given)	n	29.2	n	n	n	n
CCc1cc(=O)oc2cc(OC(C)C(=O)N3CC[C@@]4(O)CCCC[C@H]4C3)ccc12 (stereo not given in full)	n	n	n	n	n	n
COc1ccc(S(=O)(=O)n2nc(OC(=O)c3ccco3)cc2N)cc1	n	n	n	n	n	18
CC(C)N1CCN(C(=O)c2ccc(NC(=O)c3ccc(Br)o3)cc2)CC1	20	n	n	n	n	n
CC(=NNC(=O)c1ccncc1)c1ccc(O)cc1O	22	n	n	n	n	n
[O-][n+]1nc2ccccc2c2ccccc21	n	n	n	n	n	n
CCNS(=O)(=O)c1ccc(OCCNS(C)(=O)=O)cc1	n	n	n	n	n	n
NC(=O)c1ccc(NC(=O)C2CC2)cc1	n	n	n	n	n	22
O=S(=O)(c1cccc2nsnc12)N1CCCC1	n	n	n	n	n	n
CCOc1ccc(NC(=O)/C(C#N)=C\c2ccc(N3CCCC3)c(C)c2)cc1	n	40	50	n	n	n
COC(=O)c1c(-c2ccccc2)oc2c1C(OCCO)CCC2 (stereo not given)	n	n	n	n	n	n
O=C(OCc1cn([C@H]2C[C@H](c3ccccc3)N(Cc3cccs3)C[C@@H]2O)nn1)c1ccccc1	n	n	n	n	n	n
CCOc1ccccc1NC(=O)COC(=O)C1COc2ccccc2O1 (stereo not given)	n	n	n	n	n	n
COC(=O)[C@]12CCCCC=C1N(Cc1ccc3c(c1)OCO3)C(=O)[C@H](CC(=O)NCC1CCCCC1)C2	n	n	n	n	n	n
CC(=O)N1CCN(C23CC4CC(CC(C4)C2)C3)CC1	n	n	n	n	n	n
O=[N+]([O-])c1cc([N+](=O)[O-])c(Oc2ccc(F)cc2F)cc1NN1CCCCC1	n	n	n	n	n	26.9
C[C@H]1CN([C@@H](C)CO)C(=O)c2cc(Br)cnc2O[C@@H]1CN(C)S(=O)(=O)c1ccccc1	n	n	n	n	n	n
CCCCCCCCCCn1c2c(c(=N)c3c1CCC3)CCC2	n	n	39	28	n	n
COc1ccc(CCNC(=O)/C=C/c2ccco2)cc1	n	n	n	n	n	n
CN1c2ccccc2-c2nc3ccccc3n2C1c1cccs1 (stereo not given)	18.5	n	n	n	n	n
COc1ccc(N(CC(=O)Nc2ccccc2OC)S(=O)(=O)c2ccc(NC(C)=O)cc2)cc1	n	n	32	n	n	n
O=C(c1ccc(-c2ccc(Cl)cc2Cl)o1)N1CCOCC1	n	n	n	n	n	n
O=C(NC1CC1)c1cccc2c1C(=O)c1ccc(N3CCC(Cc4ccccc4)CC3)cc1S2(=O)=O	n	n	n	27	n	n
Cc1ccc(NC(=S)NNC(=O)c2cccc([N+](=O)[O-])c2)cc1Cl	n	n	28	n	n	n
O=C(Nc1ccc([N+](=O)[O-])cc1)OC1CCS(=O)(=O)C1 (stereo not given)	n	n	n	n	n	n
Cc1cc(C=C2C(=O)CCCC2=O)c(C)n1-c1ccccc1	n	n	n	n	n	30.3

Source: PubChem BioAssay
